Screening data (PubChem)
In the library only some 3.5% were active in any assay of this set; here they are far more common.
Cneo AK release = causes C. neoformans cell lysis; adenylate kinase release luminescence, 4 h; normalised: neutral wells 0, clomiphene wells 100; lysis activity, % at 15 µM; actives 0.2% (n = 360,000); AID 651654;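 active = mean lysis activity across replicates of at least 80%, whatever share of replicates individually reach that level; inactive = mean lysis activity below 80%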
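Assay system: Cryptococcus neoformans yeast cells / Dosing: single-point compound dose / Timing: 4 h at 37 °C static, read 1 h later / Measured by: luminescence of released adenylate kinase using an AK detection reagent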
ERAP1 inh = blocks human ERAP1 aminopeptidase activity | Q9NZ08 | recombinant ERAP1, Leu-AMC fluorescence, 60 min | inhibition, % at 10.7 µM | actives 0.15% (n = 340,000);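 active = mean replicate inhibition of at least 30%, or all replicates individually reaching that 30% level; inactive = mean below 30% and not every replicate reaching it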;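 also: 0% = neutral control wells and 100% = L-leucinethiol positive control wells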
Target sequence (Q9NZ08 whole entry, looked up): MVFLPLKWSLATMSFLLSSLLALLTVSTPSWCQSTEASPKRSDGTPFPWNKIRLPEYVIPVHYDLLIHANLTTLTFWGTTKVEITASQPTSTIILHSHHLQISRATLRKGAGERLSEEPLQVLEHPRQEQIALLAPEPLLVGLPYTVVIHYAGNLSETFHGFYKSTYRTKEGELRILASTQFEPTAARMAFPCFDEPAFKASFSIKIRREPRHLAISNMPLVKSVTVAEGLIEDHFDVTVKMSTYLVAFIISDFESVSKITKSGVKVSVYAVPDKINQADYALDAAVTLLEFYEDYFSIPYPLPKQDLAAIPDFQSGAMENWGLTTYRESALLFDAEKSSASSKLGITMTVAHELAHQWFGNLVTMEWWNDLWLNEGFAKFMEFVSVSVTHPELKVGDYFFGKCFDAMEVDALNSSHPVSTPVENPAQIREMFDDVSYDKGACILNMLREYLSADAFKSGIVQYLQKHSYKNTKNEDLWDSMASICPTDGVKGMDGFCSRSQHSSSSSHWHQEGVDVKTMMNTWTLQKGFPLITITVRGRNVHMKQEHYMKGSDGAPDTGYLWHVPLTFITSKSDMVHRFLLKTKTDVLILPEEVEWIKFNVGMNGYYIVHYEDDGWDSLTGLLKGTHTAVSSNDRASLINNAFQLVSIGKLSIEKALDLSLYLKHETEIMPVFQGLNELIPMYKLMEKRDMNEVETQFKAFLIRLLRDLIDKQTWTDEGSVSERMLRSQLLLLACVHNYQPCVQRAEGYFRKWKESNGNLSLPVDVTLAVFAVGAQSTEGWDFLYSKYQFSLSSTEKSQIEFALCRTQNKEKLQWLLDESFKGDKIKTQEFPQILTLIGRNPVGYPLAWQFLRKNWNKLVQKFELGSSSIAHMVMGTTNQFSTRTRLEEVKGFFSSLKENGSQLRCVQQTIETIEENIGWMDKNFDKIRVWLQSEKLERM
HIV Env fusion = HIV envelope-mediated fusion inhibition. HeLa-JRFL Env/CEM21 cell fusion, luciferase. inhibition, % at 12.3 µM. actives 1.1% (n = 360,000);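 active = mean replicate inhibition score of at least 50 and every replicate individually at or above 50; inconclusive = only one of the two criteria met; inactive = mean below 50 and not all replicates reaching 50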;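 also: 0% = plate neutral controls and 100% = maraviroc near 300 nM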
MITF act = activators of MITF-driven TRPM1 promoter activity in SK-MEL-5 cells; AID 588334; activation, % at 12.5 µM; actives 0.75% (n = 300,000); SK-MEL-5 TRPM1-promoter luciferase, 24 h; % of positive control, neutral wells = 0;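 active = mean activation of at least 80% with every replicate also reaching 80%; inconclusive = mean reaches 80% but some replicate falls short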;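 also: 0% = neutral control wells and 100% = parthenolide positive control wells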
Wnt act = Wnt/beta-catenin pathway activation. Wnt/beta-catenin reporter cell assay, activator, plate reader. AID 743398. activation, % at 9.35 µM. actives 1.2% (n = 300,000); in the data active = activation above about 30%, passing the limit was not always enough; inconclusive = no clear call, values can overlap the other calls;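 also: 0% = neutral control wells and 100% = positive control wells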
esBAF inh = inhibitors of esBAF chromatin remodeling in mouse ES cells; Bmi1-luciferase knock-in reporter, 24 h; 100% = twice the neutral-well signal; reporter increase, % at 12.5 µM; actives 2% (n = 350,000); in the data active = activation above about 40%; inconclusive = no clear call, values can overlap the other calls;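 also: 0% = median of the plate's neutral control wells and 100% = double that signal; a rise in the Bmi1 reporter signal indicates esBAF inhibition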
Active calls of the source: *; ? = inconclusive; nt = not tested or not shown; [ ] = remark or other dose.

SMILES	Cneo AK release	ERAP1 inh	HIV Env fusion	MITF act	Wnt act	esBAF inh
Cc1cccc(/N=C/c2c(O)[nH]c3ccccc23)n1	nt	nt	nt	66.5	nt	74.0*
Cc1ccc(S(=O)(=O)N(C)C)cc1NC(=O)CCc1ccccc1	nt	0.1	-6.9	-2.5	48.2*	nt
C(=N\Nc1nc2ccccc2s1)/c1ccc2c(c1)OCO2	nt	3.6	nt	24.4	14.0	nt
CO[C@H]1CN(C)C(=O)c2cc(NS(=O)(=O)c3ccc(C)cc3)ccc2OC[C@@H](C)N(C)C[C@H]1C	0.1	1.2	nt	nt	nt	-2.5
O=C(NC(=S)Nc1ccccc1Br)C1CC1	5.6	-1.2	-112.0	4.8	2.0	nt
COc1cc(/C=C/C(=O)OC2CC3CCC2(C)C3(C)C)ccc1O (centres undefined)	-10.2	0.1	nt	10.4	-0.7	46.6*
CCSc1nc(-c2ccccc2)nc(C(Cl)Cl)n1	-0.5	-0.9	80.6*	-95.9	-23.0	-76.3
C[C@H](CO)N1C[C@H](C)[C@H](CN(C)C(=O)C2CCCCC2)Oc2ncc(C#CC3CCCC3)cc2C1=O	1.3	-3.4	7.6[16.7 µM]	nt	nt	-2.5
COC(=O)c1sccc1NC(=O)Nc1cccc(OC)c1	-0.7	-5.4	9.6	2.9	1.9	19.9
CCN(C[C@H]1N[C@@](C)(C(=O)OC)[C@H]2C(=O)N(Cc3ccccc3)C(=O)[C@@H]12)C(=O)Nc1ccc(F)cc1	-1.9	nt	57.2*	1.2	-2.7	-1.6
COc1ccc(NC(=O)c2cc(Cl)ccc2Cl)c([N+](=O)[O-])c1	-1.2	-2.5	-20.7	6.6	-3.8	7.5
O=C(c1cc2cc(F)ccc2[nH]1)N1CCc2ccccc21	-1.3	1.4	-44.8	53.8	41.8*	63.3*
C[C@H](CO)N1C[C@H](C)[C@H](CN(C)C(=O)Nc2cccc3ccccc23)OCCCC[C@H](C)Oc2ccc(NS(C)(=O)=O)cc2C1=O	-2.1	-4.7	28.2[16.7 µM]	nt	nt	0.8
COc1ccc(/C=C/C(=O)Nc2cccnc2Cl)cc1	nt	-5.3	-52.8	96.8*	43.1*	?
COc1ccc(CN2CCC(C)(Oc3ccc4c(c3)OCO4)C2)c2ccccc12 (centres undefined)	21.1	-0.4	70.4*	nt	-0.5	1.2
COc1cccc(OCc2cc(C(=O)N3CCNC(=O)C3Cc3ccccc3)no2)c1 (centres undefined)	0.0	2.7	-5.9	58.5	7.1	51.4*
c1ccc(-c2ccc(C3[C@H]4CNC[C@@H]3N4Cc3ccccn3)cc2)cc1 (some centres undefined)	nt	-1.2	nt	nt	nt	nt
COc1cc(/C=C2/C(=N)N3N=C(CC(=O)N4CCOCC4)SC3=NC2=O)ccc1OCc1ccccc1F	-0.7	nt	nt	6.6	nt	11.2
O=C(C[C@@H]1C[C@@H]2c3cc(NC(=O)c4cccnc4)ccc3O[C@@H]2[C@H](CO)O1)NCc1cccnc1	-1.2	3.2	11.9[16.7 µM]	nt	nt	4.0
COc1ccc(CN(C)C[C@H]2OCCCC[C@@H](C)Oc3ccc(NC(=O)Nc4c(C)noc4C)cc3C(=O)N([C@H](C)CO)C[C@@H]2C)cc1	-2.3	-2.5	4.2[16.7 µM]	nt	nt	-4.4
C[C@H]1CN([C@@H](C)CO)C(=O)Cc2cc(NC(=O)Cn3cnnn3)ccc2O[C@@H]1CN(C)Cc1ccc2c(c1)OCO2	0.9	-0.6	6.2[16.7 µM]	nt	nt	-0.7
CC(C)C[C@@H](COCc1ccc(C(F)(F)F)cc1)N1CCN(C(=O)c2ccc(C(F)(F)F)cc2)CCC1=O	nt	nt	46.4	nt	-4.1	nt
O=C(C[C@@H]1CC[C@H](NC(=O)Nc2cccc(F)c2)[C@@H](CO)O1)NCC1CCCCC1	0.0	-4.3	-4.0[16.7 µM]	nt	nt	1.3
COc1cc(/C=N/NC(=O)c2cccc([N+](=O)[O-])c2)ccc1OCc1ccc(C)cc1	-0.3	nt	-70.1	69.0	?	56.4*
Cc1nc2ccc(-c3nc4ccccc4o3)cc2[nH]1	-10.2	nt	-423.1	59.4	nt	-0.9
SMILES	Cneo AK release	ERAP1 inh	HIV Env fusion	MITF act	Wnt act	esBAF inh
Cc1ccc(S(=O)(=O)Nc2cccc3c2O[C@@H](CN(C)C(=O)Nc2cccc4ccccc24)[C@H](C)CN([C@H](C)CO)C3=O)cc1	nt	nt	25.5[16.7 µM]	nt	nt	19.7
Cc1ccc(NC(=O)c2ccc(CSc3nnnn3C)cc2)cc1	3.6	nt	nt	97.1*	nt	29.5
CO[C@@H]1CN(C)C(=O)c2cc(NS(C)(=O)=O)ccc2OC[C@H](C)N(Cc2nccs2)C[C@@H]1C	53.9	-3.4	-4.4[16.7 µM]	nt	nt	-2.4
CCn1c2ccccc2c2cc(NC(=O)CSc3nnc(-c4ccc(OC)c(OC)c4)n3N)ccc21	-1.8	nt	-26.4	nt	nt	-3.1
CN(C(=O)CSc1nc(O)cc(=O)n1-c1ccccc1F)c1ccccc1	1.5	-2.3	65.0*	4.1	0.7	3.9
CSc1ccccc1NC(=O)c1cc(-c2ccc3c(c2)OCO3)on1	-1.0	1.9	-29.7	66.2	11.3	47.7*
COC1CCCN(C(=O)c2ccc3oc(Cc4ccc(Cl)cc4)nc3c2)C1 (centres undefined)	-42.9	0.6	12.5	1.3	-0.4	-1.2
Clc1ccc(OCCSc2ncccn2)cc1	nt	nt	-187.2	99.5*	nt	nt
O=C(Nc1ccc(F)c(F)c1)NC1CCCCC1	-0.9	nt	4.5	39.2	18.0	65.9*
CC=Cc1ccc2n(c1=O)C[C@@H]1[C@@H](CO)[C@H](C(=O)NC3CCC3)N(CCC)[C@H]21 (mixture of isomers)	nt	0.3	nt	nt	nt	nt
O=C(O)c1c2c(nc3ccccc13)/C(=C/c1ccc(OC(F)F)cc1)CCC2	4.2	-0.3	-18.6	26.6	9.4	58.6*
CCC(C)NC(=O)CSc1nc(-c2cccs2)cc(C(F)(F)F)n1 (centres undefined)	-1.9	nt	nt	-4.8	nt	1.2
COc1ccc(C)cc1NCc1cc(=O)oc2cc(-c3ccccc3)c(O)cc12	nt	nt	-12.1	34.0	nt	62.1*
CC(C)N=Cc1c(O)[nH]c2ccccc12	-1.0	nt	-6.8	1.1	-0.2	0.8
C[C@H](CO)N1C[C@H](C)[C@H](CN(C)Cc2ccc(C(F)(F)F)cc2)Oc2ccc(NS(=O)(=O)c3cn(C)cn3)cc2CC1=O	-1.6	-2.0	13.9[16.7 µM]	nt	nt	-5.0
COc1cccc(S(=O)(=O)N(C)C[C@@H]2OCc3ccccc3-c3c(n(C)c4ccccc34)C(=O)N([C@@H](C)CO)C[C@@H]2C)c1	0.9	-0.2	60.2*[16.7 µM]	nt	nt	4.3
O=C(Nc1ccc(Cl)cc1Cl)c1ccc2ncsc2c1	-1.4	0.9	-36.7	111.9*	?	58.8*
CCNC(=O)[C@@H]1[C@@H](CO)[C@@H]2Cn3c(ccc(-c4ccccc4F)c3=O)[C@H]1N2S(C)(=O)=O	nt	3.0	nt	nt	nt	nt
C[C@@H]1CN([C@@H](C)CO)C(=O)Cc2cc(NC(=O)Nc3cccc4ccccc34)ccc2O[C@@H]1CN(C)Cc1ccc(C(=O)O)cc1	114.7*	-1.7	nt	nt	nt	5.4
O=C(CSc1ccc2c(c1)OCCO2)Nc1ccc2c(c1)OCO2	4.6	nt	nt	8.2	-1.9	15.8
O=C(Nc1ccc(Cl)cc1)Nc1ccccc1Sc1ncc([N+](=O)[O-])s1	1.7	0.6	-106.5	-49.0	32.7*	36.1
CN(C)CCCNC(=O)C[C@@H]1C=C[C@H](NS(=O)(=O)c2ccccc2)[C@@H](CO)O1	37.9	-0.6	6.2[16.7 µM]	nt	nt	-4.6
C[C@@H]1CN([C@@H](C)CO)C(=O)c2cc(NC(=O)Nc3ccc4c(c3)OCO4)ccc2O[C@@H](C)CCCCO[C@@H]1CN(C)C(=O)CCCN(C)C	1.8	nt	15.4[16.7 µM]	nt	nt	0.7
Cn1cc(/C=C/c2cc[n+](C)cc2)c2cc(F)ccc21	-0.4	66.3*	nt	-37.8	nt	5.6
CCS(=O)(=O)Nc1ccc2c(c1)C(=O)N(C)C[C@@H](OC)[C@H](C)CN(Cc1nccs1)[C@@H](C)CO2	-1.3	6.6	nt	nt	nt	0.5
